In ChEMBL document CHEMBL1153949, “Design, synthesis, and structure-activity relationship of substrate competitive, selective, and in vivo active triazole and thiadiazole inhibitors of the c-Jun N-terminal kinase” (J Med Chem, 2009):
Calls of active or inactive are those of the source. The rule behind the calls is not given here.

What was measured:
[1] = biological target: Mitogen-activated protein kinase 14 (Homo sapiens, UniProt Q16539); test: Inhibition of p38alpha
Furin = Furin (Homo sapiens, UniProt P09958); test: Inhibition of furin
Furin, sequence (P09958 whole entry): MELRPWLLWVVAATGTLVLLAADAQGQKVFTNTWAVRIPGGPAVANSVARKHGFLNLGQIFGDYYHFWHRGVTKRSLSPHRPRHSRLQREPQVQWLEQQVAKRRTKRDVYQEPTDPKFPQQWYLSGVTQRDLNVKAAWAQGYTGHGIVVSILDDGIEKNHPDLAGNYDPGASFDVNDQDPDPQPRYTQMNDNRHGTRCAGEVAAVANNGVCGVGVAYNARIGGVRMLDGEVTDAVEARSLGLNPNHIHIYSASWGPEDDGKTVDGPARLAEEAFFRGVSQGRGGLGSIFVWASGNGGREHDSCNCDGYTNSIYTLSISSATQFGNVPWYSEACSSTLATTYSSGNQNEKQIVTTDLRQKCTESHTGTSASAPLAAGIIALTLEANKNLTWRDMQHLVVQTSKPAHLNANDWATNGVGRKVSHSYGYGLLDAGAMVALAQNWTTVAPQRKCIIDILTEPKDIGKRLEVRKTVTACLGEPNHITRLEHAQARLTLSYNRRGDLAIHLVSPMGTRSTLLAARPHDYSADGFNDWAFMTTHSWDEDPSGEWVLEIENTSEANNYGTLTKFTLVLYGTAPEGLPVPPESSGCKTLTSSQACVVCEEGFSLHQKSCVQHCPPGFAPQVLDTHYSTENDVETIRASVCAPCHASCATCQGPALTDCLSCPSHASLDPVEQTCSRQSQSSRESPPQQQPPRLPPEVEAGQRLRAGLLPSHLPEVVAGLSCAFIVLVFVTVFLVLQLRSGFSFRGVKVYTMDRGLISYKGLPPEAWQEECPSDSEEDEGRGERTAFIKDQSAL

[2] = Displacement of biotin-labeled pep-JIP11 from JNK at 100 uM by DELFIA assay
Method in brief: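 GST-JNK added at 10 nM final with Eu-anti-GST antibody (1.9 nM) and compound in DMSO. Incubated 1 hr at 0 °C, washed 5 times, enhancement solution added, and Eu fluorescence read after 10 min (ex 340, em 615 nm). Controls: unlabeled peptide and no-compound blanks.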

[3] = Inhibition of JNK at 100 uM by time-resolved FRET assay
Method in brief: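 LanthaScreen TR-FRET kinase assay. JNK 35 ng/mL with ATF2 substrate 400 nM and ATP 200 μM in 50 mM HEPES pH 7.5, 10 mM MgCl2, 1 mM EGTA, 0.01% Brij-35, with compound. Reaction ran 1 hr at room temperature. Terbium-labeled antibody plus EDTA added, incubated another hour, and read as the 520/495 nm emission ratio.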

[4] = Displacement of biotin-labeled pep-JIP11 from JNK by DELFIA assay
[5] = biological target: RAC-alpha serine/threonine-protein kinase (Homo sapiens) (UniProt P31749); test: Inhibition of AKT1 at 100 uM
RAC-alpha serine/threonine-protein kinase (Homo sapiens), sequence (P31749 whole entry): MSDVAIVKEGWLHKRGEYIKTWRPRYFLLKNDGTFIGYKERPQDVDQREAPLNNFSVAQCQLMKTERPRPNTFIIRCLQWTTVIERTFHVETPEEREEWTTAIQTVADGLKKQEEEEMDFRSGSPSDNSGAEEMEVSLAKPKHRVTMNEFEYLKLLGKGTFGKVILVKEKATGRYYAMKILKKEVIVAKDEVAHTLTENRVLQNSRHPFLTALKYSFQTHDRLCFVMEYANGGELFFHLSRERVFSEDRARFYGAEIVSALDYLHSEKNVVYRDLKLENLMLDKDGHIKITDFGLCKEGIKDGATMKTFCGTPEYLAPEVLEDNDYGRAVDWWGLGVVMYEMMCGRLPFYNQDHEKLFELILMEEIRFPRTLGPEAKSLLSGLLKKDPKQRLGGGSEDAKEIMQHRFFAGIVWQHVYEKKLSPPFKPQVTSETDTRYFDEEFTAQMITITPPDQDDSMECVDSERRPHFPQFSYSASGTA

[6] = Inhibition of lethal factor
[7] = Inhibition of TNF-alpha-stimulated JNK phosphorylation expressed in HeLa cells by time-resolved FRET assay; type: cell-based
Method in brief: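 HeLa cells stably expressing GFP-c-Jun(1–79), seeded at 10000/well in phenol red-free Opti-MEM with 1% charcoal/dextran-treated FBS, incubated overnight. Compound pretreatment 60 min, then TNF-α 2 ng/ml for 30 min. Cells lysed in buffer containing 2 nM Tb-anti-phospho-c-Jun (Ser73) antibody and equilibrated 1 hr at room temperature. TR-FRET read at 520/490 nm; EC50 taken from the concentration series.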

[8] = Metabolic stability in rat liver microsomes at 4 uM; type: ADME, Microsome
[9] = Selectivity for JNK over p38 alpha
Mus musculus = test: Enhancement of insulin insensitivity in BKS.Cg-+Lepr'db/-+Lepr'db/OlaHsd db/db mouse model assessed as reduction in blood glucose levels at 25 mg/kg, ip administered 30 mins before insulin injection; type: functional, organism-based; set-up: dose 25 mg/kg
Method in brief: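 Male db/db mice, 11 weeks old, randomized by blood glucose and fasted 6 h. Compound given at 25 mg/kg i.p., then bovine insulin 0.75 mg/kg i.p. 30 min later. Blood glucose read from tail snips with a hand-held meter at set time points; food returned at 3 h. n=6; means ± S.D.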

Mitogen-activated protein kinase 14, sequence (Q16539 whole entry): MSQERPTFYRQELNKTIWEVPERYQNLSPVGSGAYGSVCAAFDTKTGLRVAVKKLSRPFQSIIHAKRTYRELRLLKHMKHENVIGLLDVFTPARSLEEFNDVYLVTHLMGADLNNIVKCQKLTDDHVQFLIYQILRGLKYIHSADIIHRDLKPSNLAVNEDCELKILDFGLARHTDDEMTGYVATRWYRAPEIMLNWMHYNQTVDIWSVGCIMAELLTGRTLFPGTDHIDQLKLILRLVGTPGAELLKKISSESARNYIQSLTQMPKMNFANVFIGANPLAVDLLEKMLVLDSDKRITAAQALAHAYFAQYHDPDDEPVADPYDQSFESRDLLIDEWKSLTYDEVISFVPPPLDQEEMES

O=c1[nH]nc(Sc2ncc([N+](=O)[O-])s2)n1-c1ccc([N+](=O)[O-])cc1
IC50 [1]: > 100 µM
IC50 (Furin): > 50 µM

CCSc1nnc(O)n1-c1ccccc1
inhibition [2]: inactive
inhibition [3]: 16%

CCCCSc1nnc(O)n1-c1ccccc1
inhibition [2]: inactive
inhibition [3]: 25%

O=[N+]([O-])c1cnc(Sc2nnc(O)n2-c2ccc3c(c2)OCCO3)s1
IC50 [4]: 0.108 µM

O=[N+]([O-])c1ccc(CSc2nnc(SCc3ccc([N+](=O)[O-])cc3)s2)cc1
inhibition [2]: inactive

Cn1cccc1-c1nnc(Sc2ncc([N+](=O)[O-])s2)n1-c1ccc(Cl)cc1Cl
inhibition [5]: 14%
IC50 [6]: > 100 µM
IC50 [1]: > 100 µM
IC50 (Furin): > 50 µM

O=[N+]([O-])c1ccc(Sc2nnc(O)n2-c2ccccc2)s1
inhibition [2]: 55%
inhibition [3]: 22%

O=[N+]([O-])c1cnc(Sc2nnc(Sc3ncc([N+](=O)[O-])s3)s2)s1
inhibition [5]: 27%
IC50 [6]: > 100 µM
IC50 [1]: > 100 µM
IC50 (Furin): > 50 µM

O=[N+]([O-])c1cccc(CSc2nnc(SCc3cccc([N+](=O)[O-])c3)s2)c1
inhibition [2]: inactive

Oc1nnc(SCc2ccccc2)n1-c1ccc2c(c1)OCCO2
inhibition [2]: inactive
inhibition [3]: 2%

O=C(Nc1nnc(Sc2ncc([N+](=O)[O-])s2)s1)c1ccc(F)cc1
inhibition [2]: inactive

c1ccc(CSc2nnc(SCc3ccccc3)s2)cc1
inhibition [2]: inactive

O=[N+]([O-])c1ccc(-n2c(O)nnc2Sc2ncc([N+](=O)[O-])s2)cc1
inhibition [5]: 20%
IC50 [6]: > 100 µM

Nc1nnc(Sc2ncc([N+](=O)[O-])s2)s1
inhibition [5]: 11%
EC50 [7]: 6.23 µM
half-life at 4 µM [8]: 27 min
Ratio IC50 [9]: 142
Activity [4]: Dose-dependent effect
IC50 [6]: > 100 µM
Activity (Mus musculus): Active
IC50 [1]: > 100 µM
IC50 (Furin): > 50 µM

Fc1ccc(CSc2nnc(SCc3ccc(F)cc3)s2)cc1
inhibition [2]: inactive

Nc1nnc(SCc2ccc(F)cc2)s1
IC50 [4]: > 1 µM

COc1ccc(CSc2nnc(SCc3ccc(OC)cc3)s2)cc1
inhibition [2]: inactive

O=[N+]([O-])c1cnc(Sc2nnc(O)n2-c2ccc(F)c(F)c2)s1
inhibition [2]: 73%
